HSF-1 act: increases HSF-1 driven luciferase reporter signal; NIH3T3-HGL HSF-1 luciferase reporter, MG132, 8 h; 100% = twice DMSO control signal; activation, % at 9 µM; 300,000 tested, 1.7% active; AID 504408;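 active = mean replicate activation of at least 50% with a set share of replicates each reaching 50%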;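 also: 0% = median of the neutral control wells and 100% = twice that signal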
HSF1 inh: HSF1 inhibition. NIH3T3-HGL HSE-luciferase, MG132-induced, luminescence 8 h; stronger effect = lower value. activity change, negative = inhibition, % at 7.5 µM (by protocol). 300,000 tested, 0.77% active. AID 2098;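 active = more than half of replicate wells show activity change below -50%, luminescence cut by over half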;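 also: luciferase reports HSF-1 transcriptional activity via heat shock element; 0% = median of DMSO wells and -100% = zero luminescence signal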
Rad51 HR inh: blocks human Rad51 in homologous recombination; Q06609; hRad51 DNA strand exchange, fluorescence dequenching; inhibition, % at 10 µM; 200,000 tested, 0.085% active;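 active = inhibition above 40% at the single screening dose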;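 also: 0% = DMSO control wells and 100% = blanks with heterologous ssDNA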
Target sequence (Q06609 whole entry, looked up): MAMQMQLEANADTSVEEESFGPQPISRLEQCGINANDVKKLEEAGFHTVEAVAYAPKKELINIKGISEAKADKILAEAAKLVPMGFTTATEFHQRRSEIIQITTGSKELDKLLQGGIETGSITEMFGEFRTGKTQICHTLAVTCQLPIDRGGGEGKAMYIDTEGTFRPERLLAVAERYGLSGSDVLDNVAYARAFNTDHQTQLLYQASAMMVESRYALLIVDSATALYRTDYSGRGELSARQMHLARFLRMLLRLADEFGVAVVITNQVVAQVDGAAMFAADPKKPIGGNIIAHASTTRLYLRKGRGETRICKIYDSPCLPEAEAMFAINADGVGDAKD
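System: human Rad51 nucleoprotein filaments preassembled on unlabelled ssDNA. Reagent: labelled 47-mer dsDNA for strand exchange. Schedule: 30-min compound preincubation and 15-min exchange, both room temperature. Measured by: FRET fluorescence dequenching, excitation 485 nm, emission 520 nm. Read-out: Fluorescence-based percent inhibition, control- and blank-normalised. Benchmarks: plate controls and plate blanks.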
Hsp70 activator: Hsp70 transcriptional activation, primary screen; activation, % at 10 µM; 200,000 tested, 0.04% active; HeLa Hsp70 promoter luciferase reporter, luminescence; scaled: vehicle 0, proteasome-inhibitor control 100%; AID 1203;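 active = activation above the mean across all tested compounds plus 3 SD, cutoff set per campaign, cut at about 5.5% in these data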;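 also: 100% = MG132 at 30 µM as the positive control and 0% = DMSO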
Mdm2 ligase inh: Mdm2 E3 ligase (human) inhibition | Q00987 | cell-based MDM2 ubiquitination luciferase reporter, 2 h; 0 = plate control, 100 = twice control, blank-subtracted | signal enhancement, % at 5 µM | 210,000 tested, 0.11% active | AID 1230;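 active = signal enhancement of 30% or more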;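 also: luminescence tracks abundance of the self-degrading MDM2-luciferase fusion protein; higher signal means inhibition of MDM2 E3 ligase activity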
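Test system: mammalian cells stably expressing self-ubiquitinating, self-degrading MDM2 E3–luciferase fusion; Amount: 2000 cells in each well; Medium: DMEM; Schedule: 4 h settle plus 2 h compound, 37 °C; Technique: SteadyLite luciferase luminescence after 15 min room-temperature reagent incubation; Benchmarks: plate control and blank wells.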
HSV replic up: increases HSV replication in cells | HSV replication augmentation in cells, fold increase | maximum fold increase | 220,000 tested, 0.005% active; in the data active = maximum fold increase above about 1.5; tested in PC3 cells
* marks the source's active call; other numbers are inactive results; i = inactive; / = no result shown. Shown are actives, neighbours in structure and some others; about 2.6% of the full set was active somewhere.

SMILES	HSF-1 act	HSF1 inh	Rad51 HR inh	Hsp70 activator	Mdm2 ligase inh	HSV replic up
N/C(=N\OC(=O)c1ccc2c(c1)OCO2)c1cccc([N+](=O)[O-])c1	59*	50	-5	0	-39	i
Cc1ccccc1-n1c(-c2ccc(Cl)cc2)cnc1SCC(=O)NC1CCS(=O)(=O)C1 (configuration not stated)	70*	14	-11	0	0	i
CCN(CC)CCn1c(=O)n(-c2ccc(Cl)cc2)c(=O)c2c3c(sc21)CN(C)CC3	1	6	-27	/	-5	i
CCC1=NN(C(=O)c2ccc(Br)cc2)C(O)(c2ccccc2)C1 (configuration not stated)	20	19	/	0	/	i
CC(C)CCNC(=O)c1cc2c(=O)n3ccccc3nc2s1	0	8	/	/	/	/
O=C(c1ccncc1)N(Cc1cc2ccccc2[nH]c1=O)C1CCCCC1	-3	-2	2	0	-11	i
CN(C)c1ccc(/C=N/NC(=O)c2cccc(N3CCCC3=O)c2)cc1	-87	-82*	9	0	9	i
Cc1ccc(SCc2cn3c(C)csc3n2)cc1	91*	57	-2	0	-7	i
O=C(Nc1ccc([N+](=O)[O-])cc1)c1ccc(S(=O)(=O)N2CCCC2)cc1	-3	-2	/	/	/	/
CCOC(=O)c1c(NC(=O)CSC(=S)N2CCOCC2)sc(C)c1C	7	-6	-3	0	-9	i
N/C(=N\OC(=O)C(c1ccccc1)c1ccccc1)c1ccccn1	73*	39	1	0	-9	i
Brc1ccc(-c2cn3c(n2)SCC3)cc1	63*	26	0	0	-7	i
CCCC1c2ccc(C)n2CCN1C(=O)Nc1ccc(F)cc1 (configuration not stated)	-76	-66*	-6	0	7	i
O=C(COc1ccc(F)cc1Br)N1CCc2ccccc21	80*	23	2	0	-38	i
Cc1cccc(C(=O)N2CCCC(N3CCN(c4ccc(F)cc4)CC3)C2)n1 (configuration not stated)	16	-4	/	/	/	/
Cc1ccc(C)c(N2CCN(C(=O)c3cc(S(=O)(=O)N4CCCC4)cn3C)CC2)c1	-75	-68*	/	/	/	/
Cc1ccc2c(c1)c1ccc3c(c1n2C)C(=O)C=CC3=O	/	/	-8	/	40*	i
O=C1/C(=C/c2cccc(O)c2)SC(=S)N1CC1CCCO1 (configuration not stated)	-10	1	17	/	-1	i
COc1cccc(C(=O)Nc2ccc(C)cc2)c1	32	21	4	0	-17	i
NS(=O)(=O)c1cccc(NC(=O)Nc2ccc(Cl)cc2)c1	30	10	8	/	-20	i
CC(C)c1nc(NCCO)c2nnn(Cc3ccccc3)c2n1	1	1	3	0	2	i
COC(=O)C1=C(C)Nc2c(c(=O)n(C)c(=O)n2C)C1c1cccc(O)c1 (configuration not stated)	-67	-57*	12	/	-1	i
Cc1nc(C)c(C(=O)Nc2ccc(Oc3ccccc3)cc2)o1	2	2	10	0	-15	i
CC1CC(C)CN(C(=O)Nc2ccccc2F)C1 (configuration not stated)	-1	-6	/	/	-7	i
Cc1ccc2c(c1)c(C)c(C)n2CC(O)Cn1nc(C)c(Br)c1C (configuration not stated)	57*	30	0	0	-12	i
SMILES	HSF-1 act	HSF1 inh	Rad51 HR inh	Hsp70 activator	Mdm2 ligase inh	HSV replic up
CS(=O)(=O)N1N=C(c2ccco2)CC1c1ccc(Cl)cc1Cl (configuration not stated)	4	5	/	0	-1	i
Clc1ccc(-c2cn3c(n2)SCC3)cc1	58*	11	2	0	-18	i
CCc1nnc(N/N=C/c2ccccc2F)n1N	59*	50	-7	1	-8	i
COc1ccc(N=C(C)C2=C(O)c3ccccc3C2=O)cc1	67*	36	3	0	-40	i
CCOc1ccc(N=C(C)C2=C(O)c3ccccc3C2=O)cc1	63*	27	10	/	-42	i
O=C(c1ccccn1)N1CCCC(N2CCN(c3cccc(C(F)(F)F)c3)CC2)C1 (configuration not stated)	-6	2	/	/	/	/
COCCn1c(N)c(N(Cc2ccccc2)C(=O)c2ccc(C#N)cc2)c(=O)[nH]c1=O	55*	13	-10	0	-10	i
C#CCOc1ccc(C2C3=C(CC(C)(C)CC3=O)N(CC(=O)O)C3=C2C(=O)CC(C)(C)C3)cc1OC	60*	31	/	/	/	/
N=C1C(c2nc3ccccc3[nH]2)=C(O)CN1c1ccccc1	13	17	-12	0	41*	i
Cc1ccc(Sc2nc(-c3ccccc3)nnc2C(F)(F)F)cc1	151*	88	0	0	-2	i
O=C(CC(Nc1ccc(F)cc1)C(=O)O)c1ccccc1 (configuration not stated)	56*	34	-2	1	-49	i
COc1ccc(-c2ncc3ccccn23)cc1OC	26	8	7	0	-16	i
COc1cccc(CN=C2Nc3ccccc3CS2)c1	43	31	16	0	-10	i
O=C(Nc1ccc2oc(-c3ccncc3)nc2c1)c1ccco1	20	3	/	/	/	/
CC(C)(C)c1ccc2c(c1)OC(C(=O)N/N=C\c1ccncc1)CO2 (configuration not stated)	-2	2	16	/	0	i
COc1ccc(C2c3ccc(O)cc3Oc3ncn(CCCO)c(=N)c32)cc1 (configuration not stated)	51*	21	/	/	-8	i
Cc1[nH]c2ccccc2c1CN1CCN(c2ccccn2)CC1	81*	52	6	/	-13	i
COC(=O)[C@H]1[C@H]2C[C@@H]3c4[nH]c5cc(OC)ccc5c4CCN3C[C@H]2C[C@@H](OC(=O)c2ccc(N)cc2)[C@@H]1OC	-64	-55*	-26	/	/	i
Cc1cc(C)nc(SCc2ccc(C(=O)N/N=C3\CCCC(=O)C3)cc2)n1	2	-1	1	0	-6	i
COC(=O)c1nc(Cl)c(Cl)c(N)c1Cl	-77	-72*	0	0	-8	i
O=C(CCCn1c(=O)[nH]c2cc(Cl)ccc2c1=O)NCC1CCCO1 (configuration not stated)	-31	-18	/	0	-6	/
C/C(=N\Nc1cccc2cccnc12)c1ccc[nH]1	63*	36	-6	0	-21	i
O=C(Nc1ccc2nc3n(c(=O)c2c1)CCCCC3)c1cc([N+](=O)[O-])ccc1F	-72	-68*	/	/	/	/
Cc1ccc2oc(C(=O)N3CCC(C(N)=O)(N4CCCCC4)CC3)c(C)c2c1	-82	-76*	/	/	/	/
COc1ccc(NC(=O)CSc2nnc(Cn3cnc([N+](=O)[O-])n3)n2C)cc1	67*	34	9	0	-11	i
O=C(O)c1ccc(N2C(=O)CC(N3CCN(c4cccc(C(F)(F)F)c4)CC3)C2=O)cc1 (configuration not stated)	-65	-56*	/	/	/	/

Bioassay records as filed in PubChem BioAssay.
